For data set [1], the target named is Mu-type opioid receptor (Cavia porcellus) (UniProt P97266). Nature of the data set: Partial agonist activity at MOR in guinea pig ileum. The class given is tissue-based. A digest of the protocol:
(§1)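 Isolated guinea pig ileum (MOR) and mouse vas deferens (DOR) bioassays. A [Leu5]enkephalin standard dose-response curve was run on each tissue preparation, and test IC50 values were normalized to it. Values are means of 3-4 experiments.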

Data set [2] has as its target T1, Substance-P receptor (Homo sapiens, UniProt P25103). Nature of the data set: Displacement of [3H]SP from human NK1 receptor expressed in CHO cells after 20 mins by liquid scintillation counting analysis. The class given is cell-based. A digest of the protocol:
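Membranes from hNK1/CHO cells (20 µg) were incubated with 0.4 nM [3H]SP and six test concentrations in duplicate. Buffer was 50 mM Tris pH 7.4 with 5 mM MgCl2, bacitracin, bestatin, captopril and PMSF, for 20 min at 25 °C. Nonspecific binding was defined with 10 µM SP. Samples were filtered on PEI-soaked GF/B, counted by scintillation, three independent experiments. Ki by Cheng-Prusoff from nonlinear-regression IC50.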

In data set [3] the target is Delta-type opioid receptor (Mus musculus, UniProt P32300). Nature of the data set: Activation of DOR in mouse vas deferens. In a few lines: as §1
In data set [4] the target is Mu-type opioid receptor (Cavia porcellus) (UniProt P97266). Nature of the data set: Antagonist activity at MOR in guinea pig ileum. The class given is tissue-based.
In data set [5] the target is Delta-type opioid receptor (Rattus norvegicus, UniProt P33533). Nature of the data set: Displacement of [3H]DSLET from rat brain DOR after 2 hrs. In a few lines:
(§2)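 Rat brain membranes were incubated 2 h at 0 °C with 0.72 nM [3H]DAMGO (MOR) or 0.78 nM [3H]DSLET (DOR). IC50 came from log-dose displacement curves.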
Background: Loss of bound radioactivity is the signal in a displacement assay; it reports binding, not function.

Data set [6] addresses Mu-type opioid receptor (Rattus norvegicus, UniProt P33535). Briefly: Displacement of [3H]DAMGO from rat brain MOR after 2 hrs. A digest of the protocol:
as §2

Data set [7] has as its target Mu-type opioid receptor (Cavia porcellus, UniProt P97266). Briefly: Activation of MOR in guinea pig ileum. The class given is tissue-based. A digest of the protocol:
as §1

Data set [8] is filed under the species Rattus norvegicus. Briefly: Selectivity ratio of Ki for rat brain DOR to Ki for rat brain MOR.
Data set [9] has as its target T1, Substance-P receptor. Briefly: Antagonist activity at human NK1 receptor expressed in CHO cells by luminescence assay in presence of SP peptide. The class given is cell-based. To be noted: read-out: pA2 (converted).
The species named for data set [10] is Rattus norvegicus. Briefly: Reduction of hyperalgesia in Wistar rat chronic constriction injury model at 1 nmol, it measured 7 days post CCI challenge by cold plate test. The class given is functional, organism-based. A digest of the protocol:
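In catheterized male Wistar rats with sciatic CCI, a single i.t. dose in water for injection was given on day 7. Thermal hyperalgesia was measured 30 min later as latency to hind-paw shake on a 5 °C cold plate. Data are %MPE, 6-12 rats/group, ANOVA with Bonferroni.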

The subject of data set [11] is Rattus norvegicus. Nature of the data set: Toxicity in Wistar rat assessed as seizures at 9.5 nmol, iv. The class given is organism-based. Conditions: in vivo.
The species named for data set [12] is Rattus norvegicus. Briefly: Antinociceptive activity in Wistar rat at 1 to 50 nmol, it after 30 mins by tail flick test. The class given is functional, organism-based. A digest of the protocol: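 Male Wistar rats (250-300 g), naive, with chronic i.t. catheters inserted through the atlanto-occipital membrane to L4-L6 under pentobarbital anaesthesia. Tested on day 7 after implantation. Drug in water for injection was given as a single 5 µl i.t. injection, then 10 µl flush. Tail-flick (light-bulb heat at two-thirds tail length, 9 s cut-off) was read 30 min post-dose. Values are %MPE vs baseline; 7-12 rats/group; ANOVA/Bonferroni.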

Data set [13] relates to Rattus norvegicus. Briefly: Toxicity in Wistar rat assessed as death at 9.5 nmol, iv. The class given is organism-based. To be noted: in vivo.
The species entered for data set [14] is Rattus norvegicus. Briefly: Antiallodynic effect in Wistar rat chronic constriction injury model at 0.1 to 1 nmol, it measured 7 days post CCI challenge by Von Frey test. The class given is functional, organism-based. In a few lines:
(§3)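 Male Wistar rats (300-350 g) with i.t. catheters (L4-L6) had CCI made by four loose silk ligatures on the right sciatic nerve. On day 7 they received a single i.t. dose in water for injection. Mechanical allodynia was measured 30 min later with an automatic von Frey device (0.5-26 g) on the midplantar hind paw. Data are %MPE, 6-12 rats/group, ANOVA with Bonferroni.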

Data set [15] has as its system Rattus norvegicus. Briefly: Antinociceptive activity in Wistar rat up to 1.21 umol/kg, iv after 30 mins by tail flick test. The class given is functional, organism-based.
The subject of a further data set is Mus musculus. Briefly: Antinociceptive activity in C57Bl6 mouse at 1.21 umol/kg, iv after 30 mins by tail flick test. The class given is functional, organism-based. A digest of the protocol: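 Male C57Bl6 mice (25-28 g) received a single i.v. dose dissolved in saline or water for injection. Radiant-heat tail-flick latency was measured at 5, 15, 30, 60, 120 and 180 min, with a 7 s cut-off. Data are %MPE, 6-8 mice/group.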

The species entered for data set [16] is Rattus norvegicus. Nature of the data set: Antinociceptive activity in Wistar rat at 0.001 to 0.1 nmol, it after 30 mins to 2 hrs by tail flick test. The class given is functional, organism-based. Background: Hot-plate and tail-flick tests time the reaction to a heat stimulus.
For data set [17], the species on record is Rattus norvegicus. Briefly: Antinociceptive activity in Wistar rat at 0.1 nmol, it after 30 mins by tail flick test. The class given is functional. A digest of the protocol:
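Naive male Wistar rats (250-300 g) with i.t. catheters received a single i.t. injection in water for injection (5 µl plus 10 µl flush), 7 days after catheter implantation. Tail-flick latency to a light-bulb heat stimulus at two-thirds of tail length was read 30 min post-dose (timepoints up to 180 min), with a 9 s cut-off. Data are %MPE = (TL-BL)/(cut-off-BL)×100, 7-12 rats/group, ANOVA with Bonferroni.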

The species entered for data set [18] is Rattus norvegicus. Nature of the data set: Toxicity in Wistar rat chronic constriction injury model at 1 nmol, it measured 7 days post CCI challenge. The class given is organism-based. To be noted: in vivo, icv_or_intrathecal, 168 h.
The species named for data set [19] is Rattus norvegicus. Briefly: Antiallodynic effect in Wistar rat chronic constriction injury model at 0.001 to 1 nmol, it measured 7 days post CCI challenge by Von Frey test. The class given is functional, organism-based. In a few lines:
as §3

Calls of active or inactive are those of the source.

Chain of Delta-type opioid receptor (Mus musculus, UniProt P32300) (P32300 whole entry): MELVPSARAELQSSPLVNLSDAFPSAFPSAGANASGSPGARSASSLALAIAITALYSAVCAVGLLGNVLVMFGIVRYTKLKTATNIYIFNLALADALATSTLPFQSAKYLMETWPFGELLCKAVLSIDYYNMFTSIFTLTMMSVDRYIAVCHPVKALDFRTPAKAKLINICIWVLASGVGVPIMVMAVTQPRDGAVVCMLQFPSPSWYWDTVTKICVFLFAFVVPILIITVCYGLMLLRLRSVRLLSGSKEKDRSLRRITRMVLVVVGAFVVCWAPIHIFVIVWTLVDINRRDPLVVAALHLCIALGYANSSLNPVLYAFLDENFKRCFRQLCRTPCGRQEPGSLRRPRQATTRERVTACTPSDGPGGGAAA
T1 sequence (P25103 whole entry): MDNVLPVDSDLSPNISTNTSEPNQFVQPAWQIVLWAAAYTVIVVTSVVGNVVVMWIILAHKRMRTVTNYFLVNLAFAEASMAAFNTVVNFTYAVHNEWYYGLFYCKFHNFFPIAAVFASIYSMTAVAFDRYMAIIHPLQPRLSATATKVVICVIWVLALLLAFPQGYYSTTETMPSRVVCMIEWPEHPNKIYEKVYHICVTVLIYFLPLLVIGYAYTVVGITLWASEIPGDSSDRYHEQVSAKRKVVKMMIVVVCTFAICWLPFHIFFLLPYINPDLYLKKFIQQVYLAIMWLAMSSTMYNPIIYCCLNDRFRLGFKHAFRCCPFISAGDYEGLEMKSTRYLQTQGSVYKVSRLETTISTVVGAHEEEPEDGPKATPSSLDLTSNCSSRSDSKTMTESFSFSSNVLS
Chain of Mu-type opioid receptor (Cavia porcellus) (P97266 whole entry): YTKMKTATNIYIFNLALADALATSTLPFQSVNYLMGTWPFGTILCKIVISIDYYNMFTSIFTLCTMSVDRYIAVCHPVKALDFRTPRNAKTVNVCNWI
Chain of Delta-type opioid receptor (Rattus norvegicus, UniProt P33533) (P33533 whole entry): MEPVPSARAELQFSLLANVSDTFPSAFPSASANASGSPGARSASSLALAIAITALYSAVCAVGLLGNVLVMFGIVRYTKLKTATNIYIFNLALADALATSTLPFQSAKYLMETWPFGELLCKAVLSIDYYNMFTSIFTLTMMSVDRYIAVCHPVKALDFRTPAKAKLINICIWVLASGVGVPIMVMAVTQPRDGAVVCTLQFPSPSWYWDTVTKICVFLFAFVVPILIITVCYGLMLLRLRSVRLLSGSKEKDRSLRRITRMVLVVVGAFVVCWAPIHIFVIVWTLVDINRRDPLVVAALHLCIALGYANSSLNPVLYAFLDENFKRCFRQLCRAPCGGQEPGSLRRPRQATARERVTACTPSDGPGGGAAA
Chain of Mu-type opioid receptor (Rattus norvegicus, UniProt P33535) (P33535 whole entry): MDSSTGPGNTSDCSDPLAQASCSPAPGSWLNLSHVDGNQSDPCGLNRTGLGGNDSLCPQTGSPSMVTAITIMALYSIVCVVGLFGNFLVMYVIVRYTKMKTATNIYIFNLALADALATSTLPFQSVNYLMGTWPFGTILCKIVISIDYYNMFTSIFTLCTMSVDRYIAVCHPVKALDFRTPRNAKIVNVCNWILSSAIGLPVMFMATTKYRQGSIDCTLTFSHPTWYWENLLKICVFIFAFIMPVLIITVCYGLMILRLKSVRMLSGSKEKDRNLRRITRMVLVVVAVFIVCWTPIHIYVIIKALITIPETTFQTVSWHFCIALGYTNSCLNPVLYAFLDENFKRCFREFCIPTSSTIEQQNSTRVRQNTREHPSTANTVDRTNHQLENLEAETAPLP
Chain of Mu-type opioid receptor (Cavia porcellus, UniProt P97266) (P97266 whole entry): as the sequence (P97266 whole entry) above

In the case of `Cc1cc(O)cc(C)c1C[C@H](N)C(=O)N[C@H](CCCNC(=N)N)C(=O)N[C@H]1Cc2ccccc2CN(CC(=O)N(Cc2ccccc2)CC(C)C)C1=O`, in data set [1], the outcome was Active. At Substance-P receptor [2], this compound showed a Ki of 1020 nM. In data set [3], this compound showed an IC50 of 28.7 nM. The Ke in data set [4] was found to be 5.91 nM.

In the case of `Cc1cc(O)cc(C)c1C[C@H](N)C(=O)N[C@H](CCCNC(=N)N)C(=O)N[C@H]1Cc2ccccc2CN(CCC(=O)N(Cc2ccccc2)CC(C)C)C1=O`, affinity at Substance-P receptor [2] was put at a Ki of 308 nM.

`Cc1cc(O)cc(C)c1C[C@H](N)C(=O)N[C@H](CCCNC(=N)N)C(=O)N[C@H]1Cc2ccccc2CN(CCC(=O)N(C)Cc2cc(C(F)(F)F)cc(C(F)(F)F)c2)C1=O`: the values for the Ki (in data set [5]; on Mu-type opioid receptor [6]; at Substance-P receptor [2]) were 2.14 nM, 0.08 nM and 59.7 nM, respectively. Also, the IC50 amounted to 6.2 nM in data set [3] and 11.3 nM against Mu-type opioid receptor [7]. The Ratio Ki in the data set filed under Rattus norvegicus [8] was determined as 25.3. Moreover, the Kb at Substance-P receptor [9] was 912 nM.

Turning to `CC(=O)N[C@H]1Cc2ccccc2CN(CC(=O)N(C)Cc2cc(C(F)(F)F)cc(C(F)(F)F)c2)C1=O`, the result in the data set filed under Rattus norvegicus [10], in the data set filed under Rattus norvegicus [12] and in the data set listed under Rattus norvegicus [14] was Active. In addition, the Activity entry with Rattus norvegicus [11] and in the data set on Rattus norvegicus [13] was “Toxic” in each case. In the data set with Rattus norvegicus [15], the result was inactive.

`Cc1cc(O)cc(C)c1C[C@H](N)C(=O)N[C@H](CCCNC(=N)N)C(=O)N[C@H]1Cc2ccccc2CN(CC(=O)N(Cc2cc(C(F)(F)F)cc(C(F)(F)F)c2)CC(C)C)C1=O` came in with an Activity in [1] of 19.7 nM. For the same compound, on Substance-P receptor [2], the Ki stood at 35 nM. In data set [3], this compound displayed an IC50 of 14.5 nM. In [4], the Ke is 12.7 nM.

As to `Cc1cc(O)cc(C)c1C[C@H](N)C(=O)N[C@H](CCCNC(=N)N)C(=O)N[C@H]1Cc2ccccc2CN(CCC(N)=O)C1=O`, the result in the data set with Mus musculus, in the data set listed under Rattus norvegicus [16], in the data set filed under Rattus norvegicus [10] and in the data set filed under Rattus norvegicus [19] was Active. The MPE in the data set filed under Rattus norvegicus [17] worked out at 99.7%. The Activity result in the data set listed under Rattus norvegicus [18] is “Toxic”. Also, the Ratio Ki in the data set listed under Rattus norvegicus [8] was determined as 12.7.

For the compound `Cc1cc(O)cc(C)c1C[C@H](N)C(=O)N[C@H](CCCNC(=N)N)C(=O)N[C@H]1Cc2ccccc2CN(CCC(=O)N(Cc2cc(C(F)(F)F)cc(C(F)(F)F)c2)CC(C)C)C1=O`, the Ki on Substance-P receptor [2] was found to be 743 nM.

By Ki is commonly meant the dissociation constant of the complex between target and ligand, obtained from inhibition or displacement. Lower therefore signals higher affinity. For orientation: IC50 means the concentration needed to halve the response being measured.

Source of the values: ChEMBL document CHEMBL3407477, “Synthesis and biological evaluation of compact, conformationally constrained bifunctional opioid agonist - neurokinin-1 antagonist peptidomimetics” (Eur J Med Chem, 2015).
